This is an account of results in PubChem BioAssay.

Test [1] is described as follows: inhibitors of TNFa-induced NFkB p65 translocation, primary screen, imaging, HUVEC, MLSMR starter and 10KST1 sets (AID 438;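 active = inhibition above 20% together with a positive visual image hit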;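 also: compound added about 3h40 before a 20 min TNFalpha stimulation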;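 as to inhibition: signal is the nuclear over cytoplasmic p65 intensity ratio per well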). Particulars: HUVEC TNFa-induced p65 nuclear translocation; cell count: measured here: nuclei count (cytotoxicity indicator), at 2.08 µM; inhibition: at 2 µM, stronger effect = higher value, 0% TNFa-plus-vehicle, 100% no-TNFa wells.
Test [2] is described as follows: reduction of polyQ htt aggregates in cells – imaging, exon1htt(103Q)mCFP cells, high-content imaging, primary screen (AID 483;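 active = visual image review flags a hit and inhibition of aggregation exceeds 20%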;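 also: compound exposure lasted 3 days before fixation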;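 as to nuclei count: percent of the per-plate median nuclei count of sample wells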). Particulars: exon1htt(103Q)mCFP cell line, aggregate imaging, at 2 µM; inhibition of aggregation: stronger effect = higher value; nuclei count: measured here: cell count, toxicity.
A short description of test [3]: endothelial E-selectin expression blockers – imaging, HUVEC, immunofluorescence, MLSMR starter and 10KST1 sets, primary screen (AID 487;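 active = visually confirmed hit in the image check and inhibition above 20%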;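 as to inhibition: signal is fraction of cell area covered by stained E-selectin grains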;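 as to nuclei count: 100% = median nuclei count of all wells on the same plate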). The following applies: HUVEC TNFalpha-induced E-selectin immunofluorescence imaging, at 2 µM; inhibition: stronger effect = higher value; nuclei count: measured here: cell number, toxicity.
Test [4] has as its target Voltage-gated potassium channel subunit beta-2 (Rattus norvegicus) (UniProt P62483). Description: inhibitors of rat Kvbeta2 reductase activity – biochemical, NADPH fluorescence, primary screen (AID 622;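 active = fluorescence slope higher than the sample average by over 3 SD, cut at about -0.22 in these data, passing the limit was not always enough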;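 also: slope of raw intensity against log time taken from 70 to 1610 s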). The following applies: recombinant KvBeta, 4-cyanobenzaldehyde reduction, at 10 µM, stronger effect = higher value.
Test [5] has the same target. Description: enhancers of rat Kvbeta2 NADPH turnover – biochemical, NADPH fluorescence, primary screen (AID 623;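 active = NADPH fluorescence slope more negative than the mean of all samples by about 3 SD, 99.7% confidence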;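 also: fluorescence intensity change per second fitted from 20 to 320 s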). The following applies: Recombinant KvBeta, NADPH fluorescence decrease slope, 10 min; at 10 µM; stronger effect = lower value.
The target of test [6] is Muscarinic acetylcholine receptor M4 (Homo sapiens) (UniProt P08173). Description: M4-linked GIRK flux change, two-sided – cell-based, HEK293 M4/GIRK, thallium flux, BTC-AM, M4 allosteric agonist project, primary screen (AID 625;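 active = fluorescence slope after compound addition differing from the mean of all tested samples at 99.7% confidence, mostly higher but some lower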;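 also: thallium influx through GIRK channels coupled to M4 in HEK293 cells with BTC-AM dye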). Particulars: at 10 µM, actives lie on both sides. An outline of the steps:
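Assay system: HEK293 cells with M4 receptor and GIRK channels / Controls: carbachol and DMSO controls / Schedule: 1 h dye loading, 2 min kinetic read / Technique: kinetic fluorescence with BTC-AM dye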

The nature of test [7]: blockers of RIG-like receptor reporter activation – cell-based, Sendai virus stimulus, luciferase, 10K MLSCN set, TLR/RLR signaling modifier project, primary screen (AID 602276;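 active = inhibition at or above 50% at 10 µM; inactive = inhibition below 50%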;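 also: firefly luciferase from ISG56 promoter only with Renilla not read in this screen; 0% = Sendai virus plus DMSO and 100% = medium plus DMSO without virus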). The following applies: HEK293 RL24 IRF3 luciferase reporter, at 10 µM, stronger effect = higher value. For orientation: Reporter assays use an easily measured gene product as a stand-in for the process of interest.

Test [8] is described as follows: TLR3 IRF3 reporter activation blockers – cell-based, poly I:C stimulus, luciferase, 10K MLSCN set, primary screen (AID 602277). Particulars: HEK293-TLR3 RL24 IRF3 luciferase reporter, at 10 µM, stronger effect = higher value.

As usually defined, the inhibition is the change of the read-out against control, counted positive when it falls.

Molecules are shown by their SMILES. Active and inactive are the calls of the source.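 The calls were made as follows, unless noted: active = inhibition of the reporter signal at or above 50%; inactive = inhibition below 50%.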

Voltage-gated potassium channel subunit beta-2 (Rattus norvegicus), sequence (P62483 whole entry, looked up): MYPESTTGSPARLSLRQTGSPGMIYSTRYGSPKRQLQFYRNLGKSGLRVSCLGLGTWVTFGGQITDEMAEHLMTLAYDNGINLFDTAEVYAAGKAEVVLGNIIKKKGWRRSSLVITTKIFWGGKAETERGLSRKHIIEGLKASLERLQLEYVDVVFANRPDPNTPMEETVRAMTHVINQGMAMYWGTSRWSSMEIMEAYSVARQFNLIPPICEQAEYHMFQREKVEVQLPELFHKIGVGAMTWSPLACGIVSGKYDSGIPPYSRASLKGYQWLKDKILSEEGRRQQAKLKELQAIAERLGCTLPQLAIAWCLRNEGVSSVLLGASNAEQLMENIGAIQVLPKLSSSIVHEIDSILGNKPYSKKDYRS
Muscarinic acetylcholine receptor M4 (Homo sapiens), sequence (P08173 whole entry, looked up): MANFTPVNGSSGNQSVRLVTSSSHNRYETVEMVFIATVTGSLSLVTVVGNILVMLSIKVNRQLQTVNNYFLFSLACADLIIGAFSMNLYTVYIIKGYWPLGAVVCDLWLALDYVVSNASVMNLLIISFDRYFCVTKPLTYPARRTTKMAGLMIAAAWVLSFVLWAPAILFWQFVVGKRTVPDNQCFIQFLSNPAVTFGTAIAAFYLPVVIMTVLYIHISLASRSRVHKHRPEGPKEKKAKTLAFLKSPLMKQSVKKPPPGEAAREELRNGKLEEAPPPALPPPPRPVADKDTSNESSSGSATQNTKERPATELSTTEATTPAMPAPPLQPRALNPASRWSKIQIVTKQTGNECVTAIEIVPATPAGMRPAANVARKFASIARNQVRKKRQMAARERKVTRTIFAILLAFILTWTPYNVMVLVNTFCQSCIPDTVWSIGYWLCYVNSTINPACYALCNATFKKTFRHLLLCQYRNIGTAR

In the case of `CCOc1ccccc1C(=O)NCCCn1ccnc1`, in test [1], the cell count came out at 469. The inhibition in test [1] was 5.5% (inactive); in test [3], -89.5% (inactive); in test [7] it was 11.4% (inactive); in test [8], 8.04% (inactive). Besides, the inhibition of aggregation in test [2] was 6.9% (inactive). Besides, the figures for the nuclei count in test [2] and in test [3] were 96.2% and 121%, respectively. Also, the fluorescence slope was -0.576 (inactive) in test [4] and 0.00757 (inactive) in test [6]. Moreover, in test [5], the NADPH fluorescence slope was -6.1e-05 (inactive).

Turning to `Cc1c2c(nc3nc4ccccc4n13)CC(C)(C)CC2=O`, the cell count in test [1] stood at 632. For the same compound, the inhibition was 8.2% (inactive) in test [1], -63.4% (inactive) in test [3], 16.3% (inactive) in test [7] and 28.8% (inactive) in test [8]. In addition, in test [2], the inhibition of aggregation is -6.2% (inactive). Besides, the results for the nuclei count in test [2] and in test [3] were 109% and 106%, respectively. Further, the results for the fluorescence slope in test [4] and in test [6] were -0.603 (inactive) and 0.00409 (inactive), respectively. Besides, the NADPH fluorescence slope in test [5] was -2.5e-05 (inactive).

Turning to `O=C(c1cn(-c2ccccc2)nc1-c1cccs1)N1CCN(c2ccccn2)CC1`, the cell count in test [1] was 465. The inhibition in test [1] is -10.8% (inactive); in test [3] it was -83% (inactive); in test [7] it was 6.18% (inactive); in test [8] it was -18.9% (inactive). Also, the inhibition of aggregation in test [2] is 11.5% (inactive). For the same compound, the nuclei count is 84.1% in test [2] and 150% in test [3]. Also, the fluorescence slope in test [4] is -0.421 (inactive); in test [6] it was 0.00586 (inactive). Besides, the NADPH fluorescence slope in test [5] was 4e-05 (inactive).

`CC(C)CCNC(=O)CCNS(=O)(=O)c1ccc(Cl)cc1`: in test [1], the cell count came to 538. Moreover, the inhibition is -19.2% (inactive) in test [1], -36.9% (inactive) in test [3], 22.9% (inactive) in test [7] and 25.9% (inactive) in test [8]. Besides, in test [2], the inhibition of aggregation is 1.9% (inactive). Besides, the nuclei count amounted to 79.8% in test [2] and 91.3% in test [3]. Also, the fluorescence slope in test [4] is -0.566 (inactive); in test [6], 0.00577 (inactive). For the same compound, the NADPH fluorescence slope in test [5] was -1.2e-05 (inactive).

Take `COc1ccc(C2CC(c3ccc(Cl)cc3)Nc3nc(NC(=O)c4ccco4)nn32)cc1` (stereo not drawn): the cell count in test [1] came out at 574. In addition, the inhibition in test [1] is -11.9% (inactive); in test [3], 27.9% (inactive); in test [7] it was 14.1% (inactive); in test [8] it was 24.6% (inactive). Also, in test [2], the inhibition of aggregation was -6.2% (inactive). The nuclei count in test [2] is 98.1%; in test [3], 91.8%. The results for the fluorescence slope in test [4] and in test [6] were -0.427 (inactive) and 0.00611 (inactive), respectively. Further, the NADPH fluorescence slope in test [5] was -6.7e-05 (inactive).

For the compound `O=S1(=O)C=CC(Nc2cccc(Cl)c2)C1` (stereo not drawn), in test [1], the cell count was determined as 682. The inhibition is -1% (inactive) in test [1], -7.5% (inactive) in test [3], 22.9% (inactive) in test [7] and 30.3% (inactive) in test [8]. Moreover, the inhibition of aggregation in test [2] was -6.1% (inactive). In addition, the nuclei count in test [2] turned out to be 97.2%; in test [3] it was 98.1%. In addition, the values for the fluorescence slope in test [4] and in test [6] were -0.447 (inactive) and 0.0065 (inactive), respectively. The NADPH fluorescence slope in test [5] was -6.1e-05 (inactive).

Consider `COc1cc(OC)cc(-n2nnnc2SCC(=O)N2CCCC2)c1`, for which the cell count in test [1] worked out at 740. Moreover, the inhibition is -7.3% (inactive) in test [1], 12% (inactive) in test [3], 15.1% (inactive) in test [7] and 23.1% (inactive) in test [8]. In addition, the inhibition of aggregation in test [2] is 18.3% (inactive). Further, the nuclei count in test [2] was found to be 94.2%; in test [3], 103%. In addition, the fluorescence slope in test [4] is -0.622 (inactive); in test [6], 0.0053 (inactive). In test [5], the NADPH fluorescence slope was 1.7e-05 (inactive).

With `Nc1nnc(SCC(=O)N2CCN(c3ccccc3)CC2)n1-c1ccccc1`, in test [1], the cell count stood at 774. The inhibition in test [1] is -11.4% (inactive); in test [3], -82% (inactive); in test [7], 10.7% (inactive); in test [8] it was 21.1% (inactive). Besides, in test [2], the inhibition of aggregation is 2% (inactive). Further, the nuclei count in test [2] is 99.4%; in test [3], 111%. Further, the fluorescence slope was -0.572 (inactive) in test [4] and 0.00636 (inactive) in test [6]. Also, in test [5], the NADPH fluorescence slope is -3.7e-05 (inactive).
